# Hits are enriched below; roughly 2.3% of the tested compounds scored in any of these assays.
# TRPC6 inhibitor – inhibitors of mouse TRPC6 channel. B-score at 10 µM. AID 2553. HEK293-TRPC6, membrane potential dye, ACh-evoked depolarization; stronger effect = lower value. Q61143. 310,000 tested, 1.1% active;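 active = B-score under library mean minus 3 SD, initial fluorescence not abnormally high, positive integrated signal ratio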;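 also: B-score derived from integrated fluorescence ratio over the kinetic read; more negative B-score means stronger inhibition of depolarization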
# TRPC6 activator – mouse TRPC6 channel activation; B-score at 10 µM; 310,000 tested, 0.13% active; HEK293-TRPC6 membrane potential dye fluorescence; stronger effect = higher value; Q61143;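 active = B-score of the integrated fluorescence ratio above library mean plus 3 SD, and starting fluorescence ratio within library mean plus 5 SD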;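 also: higher score means more depolarization so channel activation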
# TRPC4 inh – blocks the mouse TRPC4 cation channel; AID 2247; B-score at 10 µM; 300,000 tested, 0.39% active; HEK293 TRPC4beta/mu-opioid, DAMGO-evoked Fluo4 calcium flux; stronger effect = lower value; Q9QUQ5;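 active = B-score over 3 SD under the library average, no early fluorescence shift, positive overall ratio signal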
#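 material = TRPC4beta/mu-opioid receptor HEK293 cell line | probe or stimulus = sequential submaximal and maximal DAMGO stimulation | compound dosing = one concentration per compound | measured by = Fluo4 Ca2+ flux fluorescence | evaluation = integrated fluorescence ratio relative to baseline, converted to per-well B score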
# TRPC4 PAM – TRPC4 (mouse) allosteric potentiation | Q9QUQ5 | HEK293 TRPC4beta/mu-opioid, DAMGO EC20, Fluo-4 Ca2+ flux; stronger effect = higher value | AID 2227 | 310,000 tested, 0.42% active | B-score at 10 µM;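 active = B-score of calcium response area above 5 SD of library B-scores, with initial fluorescence ratio within 5 SD of library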;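 also: B-score of integrated fluorescence ratio over time as area under calcium response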
# TRPC4 act – TRPC4 (mouse) channel activation. Q9QUQ5. HEK293 TRPC4beta/mu-opioid, Fluo4 calcium fluorescence; stronger effect = higher value. B-score at 10 µM. 310,000 tested, 0.49% active. AID 2237;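 active = B-score above 5 SD of library B-scores, and initial fluorescence ratio not above library mean plus 5 SD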;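 also: positive B-score marks a calcium rise read as TRPC4 activation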
#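 Assay system: HEK293 stable line with TRPC4beta plus mu-opioid receptor; schedule: 45 min room-temperature Fluo4 loading, 110 s read; technique: kinetic Fluo4 calcium fluorescence; evaluation: integrated baseline-normalised fluorescence ratio, converted to per-well B score; controls: buffer (low) and maximal DAMGO (high)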
# TRPC4 spec 2 – second check of whether TRPC6 inhibitors also affect mouse TRPC4; shares compounds with TRPC6 inhibitor; HEK293 TRPC4/MOR, membrane potential dye fluorescence; channel activated by saturating DAMGO dose; inhibition, % at 10 µM; 920 tested, 42% active; AID 2776;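 active = compounds whose fluorescence signal differed from control wells by over 3 SD, either direction, in both duplicate plates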
# TRPC4 spec – tests whether TRPC6 inhibitors also affect mouse TRPC4. shares compounds with TRPC6 inhibitor. HEK293 TRPC4/mu-opioid, membrane potential fluorescence. activity change, negative = inhibition, % at 10 µM. 920 tested, 61% active;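 active = rise or fall in signal beyond 3 SD of buffer-only wells in both replicate plates, either sign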;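 also: integrated kinetic ratio of fluorescence range over baseline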
# HEK293 MPD ctr 2-1 – second check of TRPC6 inhibitor effects in parental HEK293 cells | parental HEK293 membrane potential dye fluorescence; maximal acetylcholine challenge after compound addition | shares compounds with TRPC6 inhibitor | signal change vs control, % at 10 µM | 920 tested, 31% active;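 active = membrane potential signal moving either way by over 3 SD of the maximum-effect control, in both duplicate plates, meaning non-specific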
# HEK293 MPD ctr-1 – checks TRPC6 inhibitor effects in parental HEK293 cells; shares compounds with TRPC6 inhibitor; 920 tested, 60% active; membrane potential signal change, % at 10 µM; parental HEK293 membrane potential dye fluorescence;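 active = membrane potential signal shifting up or down by more than 3 SD of buffer-only wells, on both duplicate plates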
# HEK293 MPD ctr-2 – checks TRPC6 modulator effects in parental HEK293 cells. shares compounds with TRPC6 inhibitor. membrane potential dye fluorescence. membrane potential signal change, % at 10 µM. 2,400 tested, 51% active. AID 488924;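 active = membrane potential signal moves up or down beyond 5 SD from buffer-only wells, on both duplicate plates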
# HEK293 MPD ctr 2-2 – second check of TRPC6 modulator effects in parental HEK293 cells; shares compounds with TRPC6 inhibitor; membrane potential dye fluorescence; after compound, maximal acetylcholine stimulation; inhibition, % at 10 µM; 2,400 tested, 14% active;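 active = membrane potential signal drops by more than 5 SD from the mean control signal, in both duplicate plates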;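 also: plate controls were acetylcholine ECmax control wells for no effect and buffer only wells for full effect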
# TRPC4/MOR mod – tests whether TRPC6 modulators also affect mouse TRPC4 | 2,400 tested, 69% active | shares compounds with TRPC6 inhibitor | percent change from control (negative = decrease, positive = increase), % at 10 µM | HEK293 TRPC4/mu-opioid, membrane potential fluorescence;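 active = membrane potential signal moved up or down beyond 5 SD of buffer control wells, in both duplicate plates, actives on both sides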;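 also: plate controls were assay buffer wells for no effect and DAMGO maximal-effect wells for full effect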
# TRPC4 ctr inh 2 – second check of whether TRPC6 modulators also affect mouse TRPC4. shares compounds with TRPC6 inhibitor. HEK293 TRPC4/mu-opioid, membrane potential dye fluorescence; stimulated with maximal-effect DAMGO. 2,400 tested, 55% active. inhibition, % at 10 µM;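 active = drop in membrane potential signal beyond 5 SD of the control wells in both duplicate plates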;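 also: TRPC4 counter screen for TRPC6 hits run under conditions tuned for TRPC6 not TRPC4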
# TRPC6 block conf – confirmation of mouse TRPC6 inhibitors. HEK293-TRPC6, membrane potential dye, ACh-evoked depolarization. shares compounds with TRPC6 inhibitor. inhibition, % at 10 µM. AID 488960. 3,300 tested, 43% active;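 active = fluorescence ratio falls more than 5 SD below the full-stimulation control mean, in both duplicate runs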;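 also: integrated fluorescence ratio of peak minus minimum over baseline after agonist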
# TRPC6 act conf – mouse TRPC6 activator confirmation; shares compounds with TRPC6 inhibitor; HEK293-TRPC6 membrane potential dye fluorescence, FDSS; activation, % at 10 µM; 2,800 tested, 11% active; AID 488961;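 active = ratio signal rise beyond 5 SD above unstimulated control wells' mean, seen in both duplicate runs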;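 also: plate controls were buffer EC0 wells for no effect and acetylcholine ECmax response for full effect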
# * hit, by the source's call; i = inactive; / = not tested or not shown; + = active, no number.
SMILES,TRPC6 inhibitor,TRPC6 activator,TRPC4 inh,TRPC4 PAM,TRPC4 act,HEK293 MPD ctr-2,HEK293 MPD ctr 2-2,TRPC4/MOR mod,TRPC4 ctr inh 2,TRPC6 block conf,TRPC6 act conf,others
Cc1cc([N+](=O)[O-])ccc1NC(=O)CSc1nncn1-c1ccccn1,-5.8*,i,i,i,i,i,i,i,i,i,i,
Cc1ccc(N2CCOCC2)c2c1C(=O)c1ccccc1C2=O,-5.1*,i,i,i,i,-195%*,i,-34%*,71%*,43%*,i,
CCCSc1nc(N)c2c3c(sc2n1)CN(C)CC3,-7.1*,i,i,i,i,-112%*,i,-26%*,i,i,i,
C=CCSc1nnc(NC(=O)c2c(CC)noc2C)s1,i,i,i,i,i,/,/,/,/,/,/,
CCC(=O)Nc1sc(Cc2ccccc2)c(C)c1C(N)=O,i,i,i,i,i,/,/,/,/,/,/,
c1ccc(-n2ncc3c(N4CCC5(CC4)OCCO5)ncnc32)cc1,-7.7*,i,i,i,i,/,/,/,/,i,i,TRPC4 spec 2=i;TRPC4 spec=i;HEK293 MPD ctr 2-1=220%*;HEK293 MPD ctr-1=i
Cc1cc(Cl)ccc1C(=O)C1CCCN(C(=O)c2cnsn2)C1 (stereo unspecified),-6.7*,i,i,i,i,/,/,/,/,i,/,TRPC4 spec 2=i;TRPC4 spec=26%*;HEK293 MPD ctr 2-1=i;HEK293 MPD ctr-1=18%*
Cc1cc(C)c2nc(C)cc(Nc3ccc(C(=O)NCCO)cc3)c2c1,-10*,i,i,i,i,/,/,/,/,56%*,i,TRPC4 spec 2=i;TRPC4 spec=-20%*;HEK293 MPD ctr 2-1=-46%*;HEK293 MPD ctr-1=-308%*
COc1ccc2c(C)c(CC(=O)N3CCN(C(=O)C4COc5ccccc5O4)CC3)c(=O)oc2c1 (stereo unspecified),-5.3*,i,i,i,i,238%*,i,44%*,i,i,/,
COc1ccc2nc(NCc3ccccc3)[nH]c2c1,-5.2*,i,-7*,i,i,i,i,i,90%*,i,i,
O=C1OCCC1Sc1nnc(-c2cccnc2)n1-c1ccccc1F (stereo unspecified),-7.5*,i,i,i,i,/,/,/,/,i,i,TRPC4 spec 2=i;TRPC4 spec=i;HEK293 MPD ctr 2-1=i;HEK293 MPD ctr-1=i
CCOC(=O)c1cnc2c(OC)cccc2c1N1CCN(c2ccccc2OC)CC1,i,i,i,i,i,/,/,/,/,/,/,
CSc1cc(-c2ccc(Cl)cc2)c(C(=O)NC(C)C)s1,i,i,i,i,i,/,/,/,/,/,/,
O=C(N/N=C/c1cn(-c2ccccc2)nc1-c1cccnc1)c1ccc(F)cc1,i,i,i,i,i,/,/,/,/,/,/,

# Bioassay records: PubChem BioAssay, Johns Hopkins Ion Channel Center
